{"data": "Published values of several laboratories", "target": "Carbonic anhydrase 2 (CA2, Homo sapiens, UniProt P00918)", "observed": "enzyme activity", "action": "inhibitor", "note": "Lines come from different studies, so protocols differ."}
{"SMILES": "NS(=O)(=O)c1nnc(NC(=O)C(F)CC2CCCCC2)s1 (centres unmarked)", "method": "stopped-flow", "Ki": "4.9 nM"}
{"SMILES": "Cc1cncc(CN2CCC(=C3c4ccc(Cl)cc4CCc4cccnc43)CC2)c1", "method": "absorbance", "Ki": "9180 nM"}
{"SMILES": "Cc1cccc(C)c1NC(=S)N/N=C/c1ccc(N2CCC(O)CC2)cc1", "Ki": "436 nM"}
{"SMILES": "NS(=O)(=O)c1nnc(NC(=O)CN2CC3CCC2CC3)s1", "method": "stopped-flow", "Ki": "43.7 nM"}
{"SMILES": "Cn1cnc([N+](=O)[O-])c1Sc1ncnc2nc[nH]c12", "method": "absorbance", "Ki": "13000 nM"}
{"SMILES": "NS(=O)(=O)c1nnc(NC(=O)C2CCC3(CCC3)CC2)s1", "method": "stopped-flow", "Ki": "21.7 nM"}
{"SMILES": "N#CSCc1cc(=O)oc2cc(O)ccc12", "method": "stopped-flow", "Ki": "> 100000 nM"}
{"SMILES": "OCCOCCN1CCN(C(c2ccccc2)c2ccc(Cl)cc2)CC1 (centres unmarked)", "method": "absorbance", "Ki": "11500 nM"}
{"SMILES": "COc1ccc(NC(=S)N/N=C/c2ccc(N3CCC(O)CC3)cc2)cc1", "Ki": "603 nM"}
{"SMILES": "CC1CCC(CC(=O)Nc2nnc(S(N)(=O)=O)s2)CC1 (centres unmarked)", "method": "stopped-flow", "Ki": "22.3 nM"}
{"SMILES": "CC(C)[C@H](N)C(=O)OCCOCn1cnc2c(=O)[nH]c(N)nc21", "method": "absorbance", "Ki": "5740 nM"}
{"SMILES": "OC1CCN(c2ccc(/C=N/NC(=S)Nc3ccc(Br)cc3)cc2)CC1", "Ki": "334 nM"}
{"SMILES": "N#CSCCCCOc1ccc2c(-c3ccccc3)cc(=O)oc2c1", "method": "stopped-flow", "Ki": "> 100000 nM"}
{"SMILES": "CC1(C(=O)Nc2nnc(S(N)(=O)=O)s2)CCC1", "method": "stopped-flow", "Ki": "29.6 nM"}
{"SMILES": "OC1CCN(c2ccc(/C=N/NC(=S)NCc3ccc(Cl)cc3)cc2)CC1", "Ki": "378 nM"}
{"SMILES": "Nc1ccc(S(=O)(=O)c2ccc(N)cc2)cc1", "method": "absorbance", "Ki": "9480 nM"}
{"SMILES": "OC1CCN(c2ccc(/C=N/NC(=S)Nc3ccc(Cl)cc3)cc2)CC1", "Ki": "401 nM"}
{"SMILES": "OC(Cn1cncn1)(Cn1cncn1)c1ccc(F)cc1F", "method": "absorbance", "Ki": "7910 nM"}
{"SMILES": "Cc1ccc(CNC(=S)N/N=C/c2ccc(N3CCC(O)CC3)cc2)cc1", "Ki": "778 nM"}
{"SMILES": "C[C@H]1CCC[C@H](C(=O)Nc2nnc(S(N)(=O)=O)s2)C1 (racemic)", "method": "stopped-flow", "Ki": "14.9 nM"}
